species on record: Rattus norvegicus; test: In vitro Inhibition of CRF-stimulated ACTH release in rat anterior pituitary cells, upon 9 min incubation at 37 degree C; format: functional, cell-based; conditions: Pituitary gland cell, 4 h, in the assay text read “4 h incubation” for “9 min incubation”
Method in brief: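 Pituitaries from 7-week-old female Sprague Dawley rats digested with collagenase (1.5 h, 37 °C), then neuraminidase (9 min, 37 °C). Cells cultured 2-3 days in 3% FCS/BBM-T at 40,000 cells/well. Antagonist (1 pM to 1 µM) added with 0.5 nM r/hCRF in BBM-T for 4 h at 37 °C. Medium ACTH measured by RIA.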

IC50 [µM] | Compound
0.126 | CC[C@H]1Cn2nc(-c3ccc(Cl)cc3Cl)c3nc(C)cc(c32)N1CC1CC1

target: T1, Corticotropin-releasing factor receptor 1 (Homo sapiens, UniProt P34998); test: In vitro inhibition of CRF-stimulated cAMP production in cell membranes expressing human CRF1 receptor; format: functional, cell-based; conditions: in the assay text read “whole cells” for “cell membranes”
T1 sequence (P34998 whole entry): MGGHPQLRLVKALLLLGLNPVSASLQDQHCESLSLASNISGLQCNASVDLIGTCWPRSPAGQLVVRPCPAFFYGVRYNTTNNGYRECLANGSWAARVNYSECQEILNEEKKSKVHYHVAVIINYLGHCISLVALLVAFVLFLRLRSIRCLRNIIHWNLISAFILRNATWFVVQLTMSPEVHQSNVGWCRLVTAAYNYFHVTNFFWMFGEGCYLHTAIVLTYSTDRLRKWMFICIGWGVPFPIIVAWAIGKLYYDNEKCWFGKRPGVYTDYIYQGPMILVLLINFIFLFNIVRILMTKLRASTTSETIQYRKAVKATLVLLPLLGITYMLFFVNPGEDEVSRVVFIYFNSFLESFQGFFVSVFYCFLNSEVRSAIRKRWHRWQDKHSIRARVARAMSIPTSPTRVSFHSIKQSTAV
Method in brief: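 Live whole L-hCRF1 cells (LtK- cells expressing human CRF1 receptor) were plated at 100 000 cells/well the day before and washed with DPBS. Buffer was DMEM without phenol red with 1 mM IBMX. CRF plus antagonist at various concentrations were added for 30 min at 37 °C in 5% CO2. Total cAMP was read by chemiluminescent immunoassay and IC50 was obtained by nonlinear curve fitting.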

IC50 [µM] | Compound
0.0794 | CC[C@H]1Cn2nc(-c3ccc(Cl)cc3Cl)c3nc(C)cc(c32)N1CC1CC1

target: T1, Corticotropin-releasing factor receptor 1; test: Binding affinity for human corticotropin releasing factor receptor 1 expressed in LtK- cells using [125I]sauvagine; format: cell-based; conditions: not given
Method in brief: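 Buffer: DPBS with 10 mM MgCl2 and 2 mM EGTA, pH 7.4. Competitor 10 pM to 1 µM, run in duplicate, 2 h at room temperature. Bound ligand separated by vacuum filtration and counted by gamma counter. Nonspecific binding taken with excess unlabeled sauvagine. Ki from nonlinear curve fitting.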

Compound | Ki [µM]
CCCC(CCC)N1CCn2nc(-c3ccc(Cl)cc3Cl)c3nc(C)cc1c32 | 0.00501
CC[C@H]1Cn2nc(-c3ccc(Cl)cc3C)c3nc(C)cc(c32)N1CC1CC1 | 0.00794
CC[C@H]1Cn2nc(-c3ccc(C)cc3Cl)c3nc(C)cc(c32)N1CC1CC1 | 0.00631
Cc1cc2c3c(n1)c(-c1ccc(Cl)cc1Cl)nn3C[C@H](C)N2CC1CC1 | 0.00794
CC[C@H]1Cn2nc(-c3ccc(OC)cc3C)c3nc(C)cc(c32)N1CC1CC1 | 0.01
CC[C@H]1Cn2nc(-c3ccc(Cl)cc3Cl)c3nc(C)cc(c32)N1CCOC | 0.0501
CC[C@H]1Cn2nc(-c3ccc(Cl)cc3Cl)c3nc(C)cc(c32)N1 | 0.794
CC[C@H]1Cn2nc(-c3ccc(C(C)C)cc3C(F)(F)F)c3nc(C)cc(c32)N1CC1CC1 | 0.00794
CC[C@H]1Cn2nc(-c3ccc(F)cc3Cl)c3nc(C)cc(c32)N1CC1CC1 | 0.0126
CCCCN1c2cc(C)nc3c(-c4ccc(Cl)cc4Cl)nn(c23)C[C@@H]1CC | 0.00631
Cc1cc2c3c(n1)c(-c1ccc(Cl)cc1Cl)nn3CCN2C1CCCCC1 | 0.158
CCCN1c2cc(C)nc3c(-c4ccc(Cl)cc4Cl)nn(c23)C[C@@H]1CC | 0.0316
Cc1cc2c3c(n1)c(-c1ccc(Cl)cc1Cl)nn3C[C@H](c1ccccc1)N2CC1CC1 | 0.01
CC[C@H]1Cn2nc(-c3ccc(Cl)cc3Cl)c3nc(C)cc(c32)N1Cc1ccccc1 | 0.158
CC[C@H]1Cn2nc(-c3ccc(Cl)cc3OC)c3nc(C)cc(c32)N1CC1CC1 | 0.0251
CC[C@H]1Cn2nc(-c3ccc(C(F)(F)F)cc3C(F)(F)F)c3nc(C)cc(c32)N1CC1CC1 | 0.00794
Cc1cc2c3c(n1)c(-c1ccc(Cl)cc1Cl)nn3CCN2CC1CC1 | 0.0794
Cc1cc2c3c(n1)c(-c1ccc(Cl)cc1Cl)nn3C[C@H](C(C)C)N2CC1CC1 | 0.00501
CC[C@H]1Cn2nc(-c3ccc(OC)cc3C(F)(F)F)c3nc(C)cc(c32)N1CC1CC1 | 0.00794
CCC[C@H]1Cn2nc(-c3ccc(Cl)cc3Cl)c3nc(C)cc(c32)N1CC1CC1 | 0.00398
CC[C@H]1Cn2nc(-c3ccc(Cl)cc3F)c3nc(C)cc(c32)N1CC1CC1 | 0.0501
CC[C@H]1Cn2nc(-c3ccc(C)cc3C)c3nc(C)cc(c32)N1CC1CC1 | 0.0126
CCC(CC)N1CCn2nc(-c3ccc(Cl)cc3Cl)c3nc(C)cc1c32 | 0.00398
CCCN(CC1CC1)c1cc(C)nc2c(-c3ccc(Cl)cc3Cl)nn(C)c12 | 0.00158
CCCCN(CC)c1nc(C)nc2c1c(C)c(C)n2-c1c(C)cc(C)cc1C [ANTALARMIN] | 0.00251

Continued, values first:

Ki [µM] | Compound
0.02 | CC[C@H]1Cn2nc(-c3ccc(Cl)cc3C(F)(F)F)c3nc(C)cc(c32)N1CC1CC1
0.00398 | CC[C@H]1Cn2nc(-c3ccc(C(F)(F)F)cc3Cl)c3nc(C)cc(c32)N1CC1CC1
0.0158 | CC[C@H]1Cn2nc(-c3ccc(Cl)cc3Cl)c3nc(C)cc(c32)N1CC(C)C
0.0631 | CC[C@H]1Cn2nc(-c3ccc(Cl)cc3Cl)c3nc(C)cc(c32)N1CC
0.00501 | CCCCC(CCCC)N1CCn2nc(-c3ccc(Cl)cc3Cl)c3nc(C)cc1c32
0.126 | CC[C@@H]1Cn2nc(-c3ccc(Cl)cc3Cl)c3nc(C)cc(c32)N1CC1CC1
0.158 | CC[C@H]1Cn2nc(-c3ccc(C(=O)OC)cc3Cl)c3nc(C)cc(c32)N1CC1CC1
0.00398 | CC[C@H]1Cn2nc(-c3ccc(OC)cc3Cl)c3nc(C)cc(c32)N1CC1CC1
0.0794 | Cc1cc2c3c(n1)c(-c1ccc(Cl)cc1Cl)nn3CCN2C(C)C
0.398 | Cc1cc2c3c(n1)c(-c1ccc(Cl)cc1Cl)nn3CCN2CC(C)C
0.02 | CC[C@H]1Cn2nc(-c3ccc(Cl)cc3Cl)c3nc(C)cc(c32)N1CC1CCC1
0.0631 | CCC(COC)N1CCn2nc(-c3ccc(Cl)cc3Cl)c3nc(C)cc1c32 (centres undefined)
